What was measured:
Type in all cases: cell-based
Thymidylate kinase = biological target: T1, Thymidylate kinase (Homo sapiens, UniProt P23919); experiment: Concentration required to reduce Thymidylate kinase rate by 50% in human blast cells
T1 sequence (P23919 whole entry): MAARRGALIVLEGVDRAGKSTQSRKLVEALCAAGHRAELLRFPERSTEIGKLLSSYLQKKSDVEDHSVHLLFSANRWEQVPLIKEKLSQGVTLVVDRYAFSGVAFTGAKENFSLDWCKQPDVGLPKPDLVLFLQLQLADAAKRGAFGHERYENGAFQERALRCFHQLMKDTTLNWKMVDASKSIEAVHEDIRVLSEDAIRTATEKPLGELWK
How it was run: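 Enzyme: dialyzed extract of blast cells from an acute myeloid leukemia patient. Data were fitted by nonlinear least-squares regression to response = a + b ln[inhibitor], error weighting 1/(γ+γ)^2, and the IC50 was derived from the fit.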

[1] = Concentration required to reduce Ribonucleotide reductase rate by 50% in L1210 cells
How it was run: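 Enzyme: crude L1210 extract brought to pH 5.2 with 1 M acetic acid; the precipitate was dissolved in 50 mM Tris-HCl pH 8.0. CDP reductase activity was measured by a published method. Data were fitted by nonlinear least-squares regression to response = a + b ln[inhibitor] with weighted error, and the IC50 was taken from the fit.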

[2] = Concentration required to reduce thymidine kinase rate by 50% in L1210 cells
How it was run: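 Cytoplasmic isoenzyme affinity-purified from L1210 cells. Reaction: 1 mM ATP, 1 mM MgCl2, 10 μM [3H]thymidine (150 μCi/μmol), 5% sucrose, 40 mM Tris pH 7.8. Inhibitor ranged 0-500 μM. Inhibitor concentrations were verified by UV absorbance at 260 nm.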

Compound | IC50 (Thymidylate kinase) | IC50 [1] | IC50 [2]
Cc1cn(C2C[C@H](O)[C@@H](COP(=O)(O)CP(=O)(O)OP(=O)(O)OP(=O)(O)OP(=O)(O)OP(=O)(O)OC[C@H]3OC(n4cnc5c(N)ncnc54)[C@H](O)[C@@H]3O)O2)c(=O)[nH]c1=O (some centres undefined) | 4 µM | 230 µM | 19.7 µM
Cc1cn(C2C[C@H](O)[C@@H](COP(=O)(O)OP(=O)(O)OP(=O)(O)OC[C@H]3OC(n4cnc5c(N)ncnc54)[C@H](O)[C@@H]3O)O2)c(=O)[nH]c1=O (some centres undefined) | 1230 µM | > 500 µM | > 500 µM
Cc1cn(C2C[C@H](O)[C@@H](COP(=O)(O)CP(=O)(O)OP(=O)(O)OC[C@H]3OC(n4cnc5c(N)ncnc54)[C@H](O)[C@@H]3O)O2)c(=O)[nH]c1=O (some centres undefined) | 730 µM | 460 µM | > 500 µM
Nc1ncnc2c1ncn2C1O[C@H](COP(=O)(O)OP(=O)(O)OP(=O)(O)OP(=O)(O)OP(=O)(O)OC[C@H]2OC(n3cnc4c(N)ncnc43)[C@H](O)[C@@H]2O)[C@@H](O)[C@H]1O (some centres undefined) | > 1000 µM |  | 
Cc1cn(C2C[C@H](O)[C@@H](COP(=O)(O)CP(=O)(O)OP(=O)(O)OP(=O)(O)OC[C@H]3OC(n4cnc5c(N)ncnc54)[C@H](O)[C@@H]3O)O2)c(=O)[nH]c1=O (some centres undefined) | 340 µM | 300 µM | 17 µM

Continued, values first:

IC50 (Thymidylate kinase) | IC50 [1] | IC50 [2] | Compound
6 µM | 130 µM | 9.2 µM | Cc1cn(C2C[C@H](O)[C@@H](COP(=O)(O)CP(=O)(O)OP(=O)(O)OP(=O)(O)OP(=O)(O)OC[C@H]3OC(n4cnc5c(N)ncnc54)[C@H](O)[C@@H]3O)O2)c(=O)[nH]c1=O (some centres undefined)
6 µM | 20 µM |  | Cc1cn(C2C[C@H](O)[C@@H](COP(=O)(O)OP(=O)(O)OP(=O)(O)OP(=O)(O)OP(=O)(O)OP(=O)(O)OC[C@H]3OC(n4cnc5c(N)ncnc54)[C@H](O)[C@@H]3O)O2)c(=O)[nH]c1=O (some centres undefined)
290 µM | 77 µM | 15 µM | Cc1cn([C@H]2C[C@H](O)[C@@H](CO[P@@](=O)(O)O[P@@](=O)(O)O[P@@](=O)(O)O[P@@](=O)(O)OC[C@H]3O[C@@H](n4cnc5c(N)ncnc54)[C@H](O)[C@@H]3O)O2)c(=O)[nH]c1=O
8 µM | 14 µM | 2.5 µM | Cc1cn([C@H]2C[C@H](O)[C@@H](COP(=O)(O)OP(=O)(O)OP(=O)(O)OP(=O)(O)OP(=O)(O)OC[C@H]3O[C@@H](n4cnc5c(N)ncnc54)[C@H](O)[C@@H]3O)O2)c(=O)[nH]c1=O
